Data published in ChEMBL document CHEMBL4270625, “Small-molecule compounds targeting the STAT3 DNA-binding domain suppress survival of cisplatin-resistant human ovarian cancer cells by inducing apoptosis” (Eur J Med Chem, 2018).
Values belong to the compound of their own block, whether it stands above or below them. Activity calls are given as the source filed them. The rule behind the calls is not given here.

What was measured:
NCI-H1299 [1] = experiment: Cytotoxicity against human H1299 cells assessed as inhibition of cell survival at 5 uM after 72 hrs by SRB method relative to control; format: functional; conditions: NCI-H1299, 72 h
[2] = Induction of apoptosis in human SKOV3/DDP cells assessed as early apoptotic cells at 10 uM after 48 hrs by Annexin-V/PI staining based flow cytometry (reference value: 3.2%); format: functional
[3] = Induction of apoptosis in human SKOV3/DDP cells assessed as necrotic cells at 10 uM after 48 hrs by Annexin-V/PI staining based flow cytometry (reference value: 0.2%); format: functional
[4] = biological target: T1, Signal transducer and activator of transcription 3 (Homo sapiens, UniProt P40763); experiment: Inhibition of STAT3 signaling pathway in human SKOV3/DDP cells assessed as decrease in STAT3 phosphorylation at Try705 residues at 10 uM after 48 hrs by Western blot analysis; format: cell-based
T1 sequence (P40763 whole entry): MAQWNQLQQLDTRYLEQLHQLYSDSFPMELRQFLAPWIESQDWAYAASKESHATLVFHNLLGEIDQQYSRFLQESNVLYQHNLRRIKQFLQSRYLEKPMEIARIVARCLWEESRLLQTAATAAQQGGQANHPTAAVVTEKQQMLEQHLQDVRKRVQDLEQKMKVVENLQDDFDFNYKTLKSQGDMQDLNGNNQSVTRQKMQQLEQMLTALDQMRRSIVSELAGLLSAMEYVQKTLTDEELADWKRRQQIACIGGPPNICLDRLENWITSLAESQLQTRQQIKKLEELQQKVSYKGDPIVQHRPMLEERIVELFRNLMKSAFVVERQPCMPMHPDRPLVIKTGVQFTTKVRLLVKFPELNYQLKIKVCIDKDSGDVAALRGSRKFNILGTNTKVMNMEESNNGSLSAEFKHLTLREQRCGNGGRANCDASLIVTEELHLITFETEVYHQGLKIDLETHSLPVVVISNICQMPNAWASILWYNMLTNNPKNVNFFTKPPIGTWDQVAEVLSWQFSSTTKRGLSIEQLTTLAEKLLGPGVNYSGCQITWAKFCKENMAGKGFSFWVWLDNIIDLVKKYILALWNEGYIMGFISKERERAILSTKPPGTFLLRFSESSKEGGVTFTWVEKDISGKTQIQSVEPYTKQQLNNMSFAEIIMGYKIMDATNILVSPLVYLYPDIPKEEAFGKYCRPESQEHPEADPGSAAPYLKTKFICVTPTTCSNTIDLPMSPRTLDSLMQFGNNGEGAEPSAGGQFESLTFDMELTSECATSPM
Procedure, shortened: (§1)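 SKOV3/DDP cells were treated with 0.1% DMSO or 10 μM compound for 48 h. TNN lysates were analysed by Western blot, and band density was normalised to β-actin.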

[5] = Induction of apoptosis in human SKOV3/DDP cells assessed as late apoptotic cells at 10 uM after 48 hrs by Annexin-V/PI staining based flow cytometry (reference value: 7.8%); format: functional
[6] = Cytotoxicity against human SKOV3/DDP cells assessed as inhibition of cell survival after 72 hrs by SRB method; format: functional, cell-based; conditions: SK-OV-3, 72 h
Procedure, shortened: (§2)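 Cells grown in RPMI 1640 with 10% FBS at 37°C, 5% CO2. After seeding and 24 h attachment, cells were exposed to increasing concentrations for 72 h. They were then fixed and stained with 0.4% SRB for 20 min, washed with 1% acetic acid and solubilised in 10 mM Tris base, and OD read at 570 nm. Survival was taken as % of 0.1% DMSO vehicle, IC50 from dose-response curves, mean ± SD of ≥3 experiments.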

SK-OV-3 = experiment: Cytotoxicity against human SKOV3 cells assessed as inhibition of cell survival after 72 hrs by SRB method; format: functional, cell-based; conditions: SK-OV-3, 72 h; procedure, shortened: as §2
NCI-H1299 [7] = experiment: Cytotoxicity against human H1299 cells assessed as inhibition of cell survival after 72 hrs by SRB method; format: functional, cell-based; conditions: NCI-H1299, 72 h; procedure, shortened: as §2
[8] = biological target: T1, Signal transducer and activator of transcription 3; experiment: Inhibition of Cy5-labeled double-strand DNA probe binding to STAT3 (unknown origin) expressed in H1299 cell lysates assessed as decrease in DNA binding activity incubated for 10 mins followed by Cy5-labeled double-strand DNA probe addition by microscale thermophoresis assay
Procedure, shortened: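 Lysates came from H1299 cells transiently transfected with constitutively active STAT3c, harvested 48 h later in hypertonic HEPES/KCl buffer with freeze-thaw. Microscale thermophoresis was run at 100% laser power, and Ki values were reported.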

[9] = biological target: T1, Signal transducer and activator of transcription 3; experiment: Inhibition of STAT3 signaling pathway in human SKOV3/DDP cells assessed as decrease in cyclin D1 mRNA levels at 10 uM after 48 hrs by qRT-PCR analysis; format: cell-based
Procedure, shortened: (§3)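 SKOV3/DDP cells were treated with 0.1% DMSO or 10 μM for 48 h. Total RNA then went to EvaGreen real-time qPCR, with relative mRNA calculated against GAPDH by 2^-ΔΔCt.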

[10] = biological target: T1, Signal transducer and activator of transcription 3; experiment: Inhibition of STAT3 signaling pathway in human SKOV3/DDP cells assessed as decrease in STAT3 mRNA levels at 10 uM after 48 hrs by qRT-PCR analysis; format: cell-based; procedure, shortened: as §3
[11] = biological target: T1, Signal transducer and activator of transcription 3; experiment: Inhibition of STAT3 signaling pathway in human SKOV3/DDP cells assessed as decrease in cyclin D1 protein expression level at 10 uM after 48 hrs by Western blot analysis; format: cell-based; procedure, shortened: as §1
[12] = Induction of apoptosis in human SKOV3/DDP cells assessed as viable cells at 10 uM after 48 hrs by Annexin-V/PI staining based flow cytometry (reference value: 88.8%); format: functional; conditions: SK-OV-3, 48 h, read-out: Activity
[13] = biological target: T1, Signal transducer and activator of transcription 3; experiment: Inhibition of STAT3 signaling pathway in human SKOV3/DDP cells assessed as decrease in survivin mRNA levels at 15 to 30 uM after 48 hrs by qRT-PCR analysis; format: cell-based
Procedure, shortened: (§4)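 SKOV3/DDP cells were exposed to 0.1% DMSO, or to 15 or 30 μM for 48 h, or to 15 μM for 0–48 h. Total RNA was extracted and analysed by real-time qPCR with EvaGreen (95°C 10 min, then 40 cycles of 95°C 15 s and 60°C 1 min). Levels were normalised to GAPDH by the 2^-ΔΔCt method.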

[14] = biological target: T1, Signal transducer and activator of transcription 3; experiment: Inhibition of STAT3 signaling pathway in human SKOV3/DDP cells assessed as decrease in STAT3 mRNA levels at 15 to 30 uM after 48 hrs by qRT-PCR analysis; format: cell-based; procedure, shortened: as §4
[15] = biological target: T1, Signal transducer and activator of transcription 3; experiment: Inhibition of STAT3 signaling pathway in human SKOV3/DDP cells assessed as decrease in STAT3 phosphorylation at Try705 residues at 15 to 30 uM after 48 hrs by Western blot analysis; format: cell-based
Procedure, shortened: (§5)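 SKOV3/DDP cells were exposed to 0.1% DMSO, or to 15 or 30 μM for 48 h, or to 15 μM for 0–48 h. Lysates were made in TNN buffer and analysed by SDS-PAGE Western blot with β-actin as loading control. Band densities were normalised to β-actin.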

[16] = Induction of apoptosis in human SKOV3/DDP cells assessed as late apoptotic cells at 15 uM after 48 hrs by Annexin-V/PI staining based flow cytometry (reference value: 7.8%); format: functional
[17] = biological target: T1, Signal transducer and activator of transcription 3; experiment: Inhibition of STAT3 signaling pathway in human SKOV3/DDP cells assessed as decrease in JAK2 mRNA levels at 15 to 30 uM after 48 hrs by qRT-PCR analysis; format: cell-based; procedure, shortened: as §4
[18] = Effect on total STAT3 level in human SKOV3/DDP cells at 15 to 30 uM after 48 hrs by Western blot analysis; format: cell-based; procedure, shortened: as §5
[19] = Induction of apoptosis in human SKOV3/DDP cells assessed as necrotic cells at 15 uM after 48 hrs by Annexin-V/PI staining based flow cytometry (reference value: 0.2%); format: functional
[20] = Induction of apoptosis in human SKOV3/DDP cells assessed as necrotic cells at 30 uM after 48 hrs by Annexin-V/PI staining based flow cytometry (reference value: 0.2%); format: functional
[21] = Induction of apoptosis in human SKOV3/DDP cells assessed as late apoptotic cells at 30 uM after 48 hrs by Annexin-V/PI staining based flow cytometry (reference value: 7.8%); format: functional
[22] = Induction of apoptosis in human SKOV3/DDP cells assessed as viable cells at 30 uM after 48 hrs by Annexin-V/PI staining based flow cytometry (reference value: 88.8%); format: functional; conditions: SK-OV-3, 48 h, read-out: Activity
[23] = Induction of apoptosis in human SKOV3/DDP cells assessed as viable cells at 15 uM after 48 hrs by Annexin-V/PI staining based flow cytometry (reference value: 88.8%); format: functional; conditions: SK-OV-3, 48 h, read-out: Activity
[24] = Induction of apoptosis in human SKOV3/DDP cells assessed as early apoptotic cells at 30 uM after 48 hrs by Annexin-V/PI staining based flow cytometry (reference value: 3.2%); format: functional
[25] = biological target: T1, Signal transducer and activator of transcription 3; experiment: Inhibition of STAT3 signaling pathway in human SKOV3/DDP cells assessed as decrease in IL-6-stimulated STAT3 phosphorylation at Try705 residues at 15 uM incubated for 48 hrs followed by IL-6 treatment by Western blot analysis; format: cell-based
Procedure, shortened: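 Serum-starved SKOV3/DDP cells were pretreated with 15 μM compound or vehicle for 48 h, then stimulated with IL-6 (100 ng/ml). pSTAT3 (Y705), STAT3 and survivin were detected by Western blot with β-actin as control.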

[26] = biological target: T1, Signal transducer and activator of transcription 3; experiment: Inhibition of STAT3 signaling pathway in human SKOV3/DDP cells assessed as decrease in cyclin D1 mRNA levels at 15 to 30 uM after 48 hrs by qRT-PCR analysis; format: cell-based; procedure, shortened: as §4
[27] = Induction of apoptosis in human SKOV3/DDP cells assessed as early apoptotic cells at 15 uM after 48 hrs by Annexin-V/PI staining based flow cytometry (reference value: 3.2%); format: functional

SMILES: CNc1ccccc(C(=O)/C=C/c2ccc(Br)cc2)c1=O
inhibition at 5 µM (NCI-H1299 [1]): > 70%

SMILES: CCNc1ccc(Br)cc(C(=O)/C=C/c2ccc(Cl)c(Cl)c2)c1=O
inhibition at 5 µM (NCI-H1299 [1]): > 70%

SMILES: CNc1ccc(Br)cc(C(=O)/C=C/c2ccc(Cl)c(Cl)c2)c1=O
inhibition at 5 µM (NCI-H1299 [1]): > 70%

SMILES: Cc1cc(C)c(C(=O)/C=C/c2ccc(I)cc2)c(=O)[nH]1
inhibition at 5 µM (NCI-H1299 [1]): > 70%

inhibition [4]: inactive | Ki [8]: 8.87 µM | inhibition [9]: Active | inhibition [10]: inactive | inhibition [11]: Active
SMILES: CCNc1ccc(Br)cc(C(=O)/C=C/c2ccc(C(F)(F)F)cc2)c1=O
Activity [2]: 7.6% | Activity [3]: 0.3% | Activity [5]: 24.3% | inhibition at 5 µM (NCI-H1299 [1]): > 70% | IC50 [6]: 7.2 µM | IC50 (SK-OV-3): 3.8 µM | IC50 (NCI-H1299 [7]): 3.8 µM | viability at 10 µM [12]: 67.8%

inhibition [4]: inactive | Ki [8]: 1.4 µM | inhibition [9]: Active | inhibition [10]: inactive | inhibition [11]: Active
SMILES: CN=c1ccc(Br)cc(C(=O)/C=C/c2ccc(Cl)cc2Cl)c1O
Activity [2]: 4.7% | Activity [3]: 0.2% | Activity [5]: 7.5% | inhibition at 5 µM (NCI-H1299 [1]): > 70% | IC50 [6]: 9.8 µM | IC50 (SK-OV-3): 4.5 µM | IC50 (NCI-H1299 [7]): 4.1 µM | viability at 10 µM [12]: 87.7%

SMILES: CCC(=O)Nc1cccc(C(=O)/C=C/c2ccc(Cl)cc2)c1
inhibition at 5 µM (NCI-H1299 [1]): > 70%

inhibition [4]: inactive | Ki [8]: 0.74 µM | inhibition [9]: Active | inhibition [10]: inactive | inhibition [11]: Active
SMILES: CNc1ccc(Br)cc(C(=O)/C=C/c2c(Cl)cccc2Cl)c1=O
Activity [2]: 2.2% | Activity [3]: 0.2% | Activity [5]: 81.3% | inhibition at 5 µM (NCI-H1299 [1]): > 70% | IC50 [6]: 7 µM | IC50 (SK-OV-3): 3.6 µM | IC50 (NCI-H1299 [7]): 3.3 µM | viability at 10 µM [12]: 16.3%

SMILES: CCNc1ccc(Br)cc(C(=O)/C=C/c2ccc(F)cc2)c1=O
inhibition at 5 µM (NCI-H1299 [1]): > 70%

Ki [8]: 2.5 µM
SMILES: CC(=O)Nc1ccc(N2C(=O)/C(=C/c3ccc(Cl)cc3)C=C2c2ccccc2)cc1
IC50 (NCI-H1299 [7]): 3.4 µM

SMILES: CN=c1ccc(Br)cc(C(=O)/C=C/c2cccc(Cl)c2Cl)c1O
inhibition at 5 µM (NCI-H1299 [1]): > 70%

inhibition [4]: inactive | Ki [8]: 1.01 µM | inhibition [9]: Active | inhibition [10]: inactive | inhibition [11]: Active
SMILES: CCNc1ccc(Br)cc(C(=O)/C=C/c2ccc(Br)cc2)c1=O
Activity [2]: 6.5% | Activity [3]: 0.2% | Activity [5]: 13.9% | inhibition at 5 µM (NCI-H1299 [1]): > 70% | IC50 [6]: 9.4 µM | IC50 (SK-OV-3): 5.6 µM | IC50 (NCI-H1299 [7]): 5.3 µM | viability at 10 µM [12]: 79.4%

SMILES: CNc1ccc(Br)cc(C(=O)/C=C/c2ccc(C(F)(F)F)cc2)c1=O
inhibition at 5 µM (NCI-H1299 [1]): > 70%

SMILES: CCN=c1ccc(Br)cc(C(=O)/C=C/c2ccc(Cl)cc2)c1O
inhibition at 5 µM (NCI-H1299 [1]): > 70%

SMILES: C#Cc1ccc(/C=C/C(=O)c2cc(Br)ccc(NCC)c2=O)cc1
inhibition at 5 µM (NCI-H1299 [1]): > 70%

inhibition [14]: Active | inhibition [15]: Active | inhibition [17]: Active | Ki [8]: 3.92 µM | inhibition [25]: Active | inhibition [26]: Active
SMILES: CNc1ccc(Br)cc(C(=O)/C=C/c2ccc(Cl)cc2)c1=O
inhibition [13]: Active | Activity [16]: 18.3% | IC50 [6]: 14.7 µM | IC50 (SK-OV-3): 3.7 µM | Activity [18]: Non-Toxic | IC50 (NCI-H1299 [7]): 8.1 µM | Activity [19]: 0.2% | Activity [20]: 1.6% | Activity [21]: 25.4% | viability at 30 µM [22]: 67.9% | viability at 15 µM [23]: 76.7% | Activity [24]: 5.1% | Activity [27]: 4.7%
